ChEMBL document CHEMBL1765029, “Synthesis and biological evaluation of estradiol linked pyrrolo[2,1-c][1,4]benzodiazepine (PBD) conjugates as potential anticancer agents” (2011)
Activity calls are given as the source filed them. No cut-off for these calls is given here.

Experiments:
MCF7 [1] = assay: Cell cycle arrest in human MCF7 cells assessed as accumulation at G2/M phase using propidium iodide staining at 4 uM after 24 hrs by flow cytometry; type: functional
Method in brief: (§1)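 MCF-7 cells (5 × 10⁵ per 60 mm dish) grown 24 h, then exposed to 4 µM compound for a further 24 h; DMSO-treated control. Cells trypsinised, fixed in ice-cold 70% ethanol at 4 °C for 30 min, RNase-treated (1 mg/mL, 37 °C, 30 min), stained with propidium iodide/citrate/Triton X-100. DNA content read on 20,000 events by flow cytometry; percent cells per phase reported.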

A549 = assay: Cytotoxicity against human A549 cells by sulforhodamine B method; type: functional
MCF7 [2] = assay: Cell cycle arrest in human MCF7 cells assessed as accumulation at S phase using propidium iodide staining at 4 uM after 24 hrs by flow cytometry; type: functional; method in brief: as §1
MCF7 [3] = assay: Reduction in Cdk1 protein level in human MCF7 cells at 4 uM after 24 hrs by Western blot analysis; type: functional, cell-based
Method in brief: (§2)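 MCF-7 cells (5 × 10⁵ per 60 mm dish) grown 24 h, then treated at 4 µM for 24 h. Lysis in ice-cold RIPA buffer with protease/phosphatase inhibitors; protein measured by Bradford. Fifty µg per lane resolved on 12% SDS-PAGE and transferred to PVDF. Blocked 2 h, primary antibody overnight at 4 °C, chemiluminescent detection; β-actin as loading control.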

SiHa = assay: Cytotoxicity against human SiHa cells by sulforhodamine B method; type: functional
COLO 205 = assay: Cytotoxicity against human COLO205 cells by sulforhodamine B method; type: functional
KB = assay: Cytotoxicity against human KB cells by sulforhodamine B method; type: functional
HOP-62 = assay: Cytotoxicity against human HOP62 cells by sulforhodamine B method; type: functional
MCF7 [4] = assay: Cytotoxicity against human MCF7 cells by sulforhodamine B method; type: functional
MCF7 [5] = assay: Cytotoxicity against human MCF7 cells at 4 uM after 24 hrs by MTT assay; type: functional, cell-based
Method in brief: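 MCF-7 cells seeded at 10,000 per well, incubated overnight, then treated at 4 µM for 24 h; DMSO control. Medium replaced with MTT, 2 h at 37 °C. Formazan solubilised in extraction buffer, absorbance read at 570 nm, expressed as percent viability.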

A2780 = assay: Cytotoxicity against human A2780 cells by sulforhodamine B method; type: functional
MCF7 [6] = assay: Cell cycle arrest in human MCF7 cells assessed as accumulation at G0 phase using propidium iodide staining at 4 uM after 24 hrs by flow cytometry; type: functional; method in brief: as §1
MCF7 [7] = assay: Cell cycle arrest in human MCF7 cells assessed as accumulation at G1 phase using propidium iodide staining at 4 uM after 24 hrs by flow cytometry; type: functional; method in brief: as §1
PC-3 = assay: Cytotoxicity against human PC3 cells by sulforhodamine B method; type: functional
[8] = Cytotoxicity against human Gurav cells by sulforhodamine B method; type: functional
[9] = Cytotoxicity against human DWD cells by sulforhodamine B method; type: functional
ZR-75-1 = assay: Cytotoxicity against human ZR-75-1 cells by sulforhodamine B method; type: functional
MCF7 [10] = assay: Induction of apoptosis in human MCF7 cells assessed up-regulation of p21 protein level at 4 uM after 24 hrs by Western blot analysis; type: functional, cell-based; method in brief: as §2
MCF7 [11] = assay: Induction of apoptosis in human MCF7 cells assessed as DNA fragmentation at 4 uM after 24 hrs by TUNEL assay relative to control; type: functional, cell-based
Method in brief: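 MCF-7 cells treated at 4 µM for 24 h; untreated cells as control. Nuclear DNA fragmentation detected by TdT-mediated fluorescein-dUTP nick-end labelling (ApoAlert kit). Labelled cells imaged by confocal microscopy, green stain marking TUNEL-positive cells.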

MCF7 [12] = assay: Down regulation of HDAC-1 protein in human MCF7 cells at 4 uM after 24 hrs by Western blot analysis; type: functional, cell-based; method in brief: as §2
MCF7 [13] = assay: Induction of apoptosis in human MCF7 cells assessed up-regulation of p53 protein level at 4 uM after 24 hrs by Western blot analysis; type: functional, cell-based; method in brief: as §2
Tubulin (Homo sapiens) = Tubulin (Homo sapiens) (UniProt P68371+Q9H4B7+P0DPH7+P68366+Q13509+Q71U36+P04350+Q3ZCM7+P07437+P68363+Q9BQE3+Q6PEY2+Q13885+Q9BVA1+Q9BUF5); assay: Inhibition of tubulin polymerization in human MCF7 cells assessed as disruption of microtubule network at 4 uM after 24 hrs by DAPI based immunofluorescence assay; type: cell-based
Method in brief: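 MCF-7 cells on glass coverslips incubated 24 h with or without 4 µM compound. Fixed in 4% paraformaldehyde/0.02% glutaraldehyde, permeabilised in −20 °C methanol, blocked 1 h in 1% BSA/PBS. Stained with mouse anti-tubulin primary and Cy3 anti-mouse IgG secondary, nuclei with DAPI. Confocal images scored for microtubule integrity; nocodazole as reference.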

MCF7 [14] = assay: Down regulation of HDAC-3 protein in human MCF7 cells at 4 uM after 24 hrs by Western blot analysis; type: functional, cell-based; method in brief: as §2
MCF7 [15] = assay: Induction of apoptosis in human MCF7 cells assessed as activation of procaspase-7 at 4 uM after 24 hrs by Western blot analysis; type: functional, cell-based; method in brief: as §2
MCF7 [16] = assay: Induction of apoptosis in human MCF7 cells assessed as up-regulation of Bax gene at 4 uM after 24 hrs by Western blot analysis; type: functional, cell-based; method in brief: as §2
MCF7 [17] = assay: Down regulation of NF-kappa B p65 protein in human MCF7 cells at 4 uM after 24 hrs by Western blot analysis; type: functional, cell-based; method in brief: as §2

SMILES | Activity (MCF7 [1]) [%] | GI50 (A549) [nM] | Activity (MCF7 [2]) [%] | Activity (MCF7 [3]) | GI50 (SiHa) [nM] | GI50 (COLO 205) [nM] | GI50 (KB) [nM] | GI50 (HOP-62) [nM] | GI50 (MCF7 [4]) [nM] | Activity (MCF7 [5]) | GI50 (A2780) [nM] | Activity (MCF7 [6]) [%] | Activity (MCF7 [7]) [%] | GI50 (PC-3) [nM] | GI50 [8] [nM] | GI50 [9] [nM] | GI50 (ZR-75-1) [nM] | other results
COc1cc2c(cc1O)N=C[C@@H]1CCCN1C2=O | 4.83 | 160 | 13 | Active | 170 | 110 | 170 | 150 | 170 | Active | 140 | 8.5 | 73.66 | 200 | 160 | – | – | –
COc1cc2c(cc1OCCCN1CCN(CCCOc3ccc4c(c3)CC[C@@H]3[C@@H]4CC[C@]4(C)[C@@H](O)CC[C@@H]34)CC1)N=C[C@@H]1C[C@@H](F)CN1C2=O | 24.33 | < 100 | 24.01 | – | 150 | 130 | 120 | 110 | < 100 | Active | < 100 | 0.87 | 50.53 | < 100 | 110 | 100 | < 100 | –
COc1cc2c(cc1OCc1cn(CCCOc3ccc4c(c3)CC[C@@H]3[C@@H]4CC[C@]4(C)[C@@H](O)CC[C@@H]34)nn1)N=C[C@@H]1C[C@@H](F)CN1C2=O | 36.64 | < 100 | 30.59 | Active | < 100 | 110 | < 100 | < 100 | < 100 | Active | < 100 | 2 | 30.76 | < 100 | < 100 | < 100 | < 100 | Activity (MCF7 [10]): Active; Activity (MCF7 [11]): Active; Activity (MCF7 [12]): Active; Activity (MCF7 [13]): Active; inhibition (Tubulin (Homo sapiens)): Active; Activity (MCF7 [14]): Active; Activity (MCF7 [15]): Active; Activity (MCF7 [16]): Active; Activity (MCF7 [17]): Active
C[C@]12CC[C@@H]3c4ccc(O)cc4CC[C@H]3[C@@H]1CC[C@@H]2O [ESTRADIOL] | 23.8 | – | 25.26 | Active | – | – | – | – | – | Active | – | 0.83 | 50 | – | – | – | – | –
COc1cc2c(cc1OCc1cn(CCCCCOc3ccc4c(c3)CC[C@@H]3[C@@H]4CC[C@]4(C)[C@@H](O)CC[C@@H]34)nn1)N=C[C@@H]1CC(F)(F)CN1C2=O | 21.8 | 170 | 22.3 | – | 1210 | 160 | 190 | 190 | 110 | Active | 1800 | 0.74 | 55 | 170 | 190 | 180 | 180 | –
COc1cc2c(cc1OCCCN1CCN(CCCOc3ccc4c(c3)CC[C@@H]3[C@@H]4CC[C@]4(C)[C@@H](O)CC[C@@H]34)CC1)N=C[C@@H]1CCCN1C2=O | 24.01 | 120 | 25.2 | – | 130 | 130 | 190 | 1140 | 110 | Active | 1300 | 2.84 | 47.9 | 140 | 140 | 120 | 120 | –
COc1cc2c(cc1OCc1cn(CCCCCOc3ccc4c(c3)CC[C@@H]3[C@@H]4CC[C@]4(C)[C@@H](O)CC[C@@H]34)nn1)N=C[C@@H]1C[C@@H](F)CN1C2=O | 32.4 | < 100 | 25.8 | – | 110 | 120 | < 100 | 110 | < 100 | Active | < 100 | 0.82 | 42.5 | < 100 | – | 120 | < 100 | Activity (MCF7 [10]): Active; Activity (MCF7 [11]): Active; Activity (MCF7 [13]): Active; inhibition (Tubulin (Homo sapiens)): Active; Activity (MCF7 [15]): Active; Activity (MCF7 [16]): Active
